According to ChEMBL document CHEMBL4513216, “Probing the Open Global Health Chemical Diversity Library for Multistage-Active Starting Points for Next-Generation Antimalarials” (ACS Infect Dis, 2020):

Experiment: Toxicity liver stage against HepG2, at 10uM
Format: cell-based
Design: test concentration 10 uM, cell line HepG2-A16-CD81EGFP
Details: human, HepG2-A16-CD81EGFP cells; read-out: INHIBITION
In short: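 Uninfected HepG2-A16-CD81EGFP cells, 3 × 10^3 per well, 1536-well, plated on prespotted compound at 10 μM final, parasite-free screening media added to match infected plates; puromycin 10 μM positive, DMSO 0.5% negative; run in parallel with 48 h PbLuc assay at 37 °C, 5% CO2; viability by CellTiter-Glo luminescence, normalized to controls.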

| SMILES | cytotoxicity at 10 µM |
| --- | --- |
| COc1c(CNC2CCc3cc(F)ccc32)c(C(C)C)nn1C (configuration not stated) | 1.16% |
| CS(=O)(=O)CCN(CCCO)C1CCc2ccccc21 (configuration not stated) | 7.37% |
| CN(C)C(=O)c1nnc2ccc(N3CCOCC3)cc2n1 | 6.47% |
| COc1ccccc1CCN1CCCC(CN(C)Cc2cc(C)n[nH]2)C1 (configuration not stated) | -4.52% |
| O=C1COC2(CCN(c3ncccn3)CC2)CN1 | 12.9% |
| CCOCC1CN(C(=O)c2cccnc2)Cc2cnn(C)c21 (configuration not stated) | -1.28% |
| Cn1c2ncccc2c(=O)n1CC(=O)NCCc1c(F)cccc1F | -5.33% |
| Cc1nn(C)c2c(=O)n(C)c(NCC3CCCO3)nc12 (configuration not stated) | 0.186% |
| CN(Cc1nc(CS(C)(=O)=O)no1)c1ccccc1 | 4.04% |
| CC(C(N)=O)N(C)CCCc1cc(-c2ccccc2)no1 (configuration not stated) | -5.01% |
| CN1CCC2(CC1)CN(CC1CC1)CC21CCNC1=O (configuration not stated) | 2.02% |
| CC(c1nnc(-c2cccs2)o1)N1CCn2c(nnc2C2CC2)C1 (configuration not stated) | 17.7% |
| Cc1noc(C2CCN(C(=O)c3ccc(N(C)C)nc3)CC2)n1 | -5.95% |
| c1ccc(Cc2cncc(C3CCCN3C3CCOCC3)n2)cc1 (configuration not stated) | 1.4% |
| COC(=O)CNC(=O)c1ccc(OC2CCN(S(C)(=O)=O)CC2)c(Cl)c1 | -4.52% |
| CCN1CC2(CC1=O)CN(C(=O)C(C)C)CCN(S(C)(=O)=O)C2 (configuration not stated) | -4.54% |
| CN(C)CC(=O)N1CCCC2(CCC(=O)N(CCc3c[nH]cn3)C2)C1 (configuration not stated) | -8.77% |
| c1ccc(N2CCC(OCC3CCCCO3)CC2)nc1 (configuration not stated) | -1.03% |
| Cc1cc(C2CCCN(CCCS(C)(=O)=O)C2)n[nH]1 (configuration not stated) | -13.2% |
| Cc1nn(C)c2ncc(CN3CCN(Cc4ccco4)CC3)cc12 | 0.243% |
| CCCNC(=O)C(C)n1cc(Br)cn1 (configuration not stated) | -19.7% |
| COc1cccc(CNc2c(C)nn(C(C)C)c2C)c1 | -46.9% |
| CCc1nc(COc2ccc(OCc3cnn(C)c3)cc2)no1 | -14.9% |

| SMILES | cytotoxicity at 10 µM |
| --- | --- |
| Cc1ccc(C(=O)N2CCC(n3cc(CO)nn3)CC2)cn1 | -1.72% |
| CN1CCC(N(Cc2ccncc2)C(=O)COCC2CCCCO2)CC1 (configuration not stated) | -150% |
| CCS(=O)(=O)N1C[C@H]2CN(c3cnn(C)c3)C(=O)[C@H]2C1 | -1.19% |
| C1CC(N2Cc3nnn(CC4CC4)c3C(COCC3CC3)C2)C1 (configuration not stated) | 5.57% |
| COc1ncc(NCc2ccc(F)cc2)cc1C(N)=O | -0.976% |
| COC(=O)CNC(=O)c1c(-n2cnnn2)sc2c1CCCC2 | 10.6% |
| O=C(c1c[nH]c2ncccc12)N(Cc1ccco1)C1CCCC1 | 2.07% |
| Cc1c[nH]nc1C1CCN(C(=O)C2CCOCC2)C1 (configuration not stated) | 4.71% |
| CCc1nccn1-c1cncc(C2CCCN2CC(=O)N2CCCC2)n1 (configuration not stated) | 0.193% |
| Nc1ncc(C(=O)N2CCN(c3nccs3)CC2)cc1Cl | -3.78% |
| CCC(=O)N1CCCN(Cn2nc(C)c(Br)c2C)CC1 | 6.1% |
| Cc1ncc(CN2CCc3c(nc(-c4ccccn4)[nH]c3=O)C2)n1C | -30.1% |
| Cc1nc(C2CCCN(C(=O)c3csc(C)n3)C2)no1 (configuration not stated) | 7.04% |
| COCCCN(Cc1cnc(-c2ccccn2)nc1)C1CCN(C)CC1 | -0.988% |
| CCN1CC2(CC1=O)CN(C(=O)N(C)C)CCN(S(C)(=O)=O)C2 (configuration not stated) | -0.757% |
| Cc1ccc(N2CCCC(N(C)Cc3c(C)noc3C)C2)nn1 (configuration not stated) | -14% |
| CCc1[nH]c2ccc(CNc3cncc(C(=O)N(C)C)n3)cc2c1C | 7.59% |
| COCCCN(Cc1ccccn1)Cc1ccnn1C1CCCCO1 (configuration not stated) | -2.66% |
| O=C(C[C@@H]1COC[C@H]2CN(CC3CCOCC3)C[C@@H]12)N1CCCCO1 | 7.49% |
| O=C(O)c1ccn(-c2ccccc2NS(=O)(=O)c2ccccc2)n1 | 23% |
| CN(C)C(C(=O)NCC1(C)COC1)c1cccc(F)c1 (configuration not stated) | -6.41% |
| Cc1ccc(Cl)c2c1C1(NC(=O)c3cccnc3N1)C(=O)N2 (configuration not stated) | 11.9% |
| O=C(N[C@@H]1CCC[C@@H](N2CCCC2)[C@@H]1O)c1cnn2cccnc12 | 10.6% |

| SMILES | cytotoxicity at 10 µM |
| --- | --- |
| CCOCCNC(=O)CCC1CCCO1 (configuration not stated) | -122% |
| CC(C)(C)c1cn2nc(N3CCCC(Cn4cncn4)C3)sc2n1 (configuration not stated) | -9.32% |
| CCc1ccc(C2COCCN2C(=O)Nc2cc(C)on2)o1 (configuration not stated) | -4.31% |
| Oc1nc(N2CCCC2)nc2c1CCN(Cc1cccnc1)CC2 | -7.25% |
| O=c1cc(Cn2ccnc2)nc2n1CCCN(CC1CCOCC1)C2 | 12.7% |
| CC(Cn1cccn1)NC(=O)N(C)Cc1ccc(C(N)=O)cc1 (configuration not stated) | 3.37% |
| CCNC(=O)NC[C@H]1Cn2c(-c3ccccc3)cnc2CO1 | -2.12% |
| O=C(c1cc[nH]n1)N1CCCC1c1cncc(CN2CCOCC2)n1 (configuration not stated) | 9.31% |
| Cc1nc(-c2ccc(C(=O)O)cc2)cc(C2CCN(C(C)C)C2)n1 (configuration not stated) | 6.62% |
| C1CC(CN2CCOCC3(CCN(C4CCOCC4)C3)C2)CCO1 (configuration not stated) | -3.37% |
| CCOCC1CN(Cc2cnn(C)c2)Cc2nn(C)cc21 (configuration not stated) | 2.37% |
| c1ccc(-c2nccc(N3CCc4c(ncn4C4CC4)C3)n2)cc1 | 7.22% |
| O=C(O)c1c[nH]c2cc(NS(=O)(=O)c3ccc(Cl)cc3F)ccc12 | -1.2% |
| Cc1nc2ccccc2c(=O)n1CCC(=O)N1CCCCCC1 | -6.57% |
| CCn1c(C)cc(C(=O)N2CCC(NC(=O)c3ccc(C)o3)CC2)c1C | -7.45% |
| CN1CCN(C(=O)c2ccc(Cn3cc(Br)cn3)cc2)CC1 | -3.7% |
| CCn1cnnc1C1CCN(C(=O)c2cccc(C)c2C)CC1 | -3.61% |
| CC(CNC(=O)c1cnc[nH]1)Oc1ccc(Cl)cc1 (configuration not stated) | -7.09% |
| CS(=O)(=O)Cc1cc(Cl)c2c(c1)OCCCO2 | -2.55% |
| O=C(c1csc(I)c1)N1CCc2c(ncn2C2CC2)C1 | 7.21% |
| Cc1ccccc1C(O)c1ccncc1 (configuration not stated) | -4.84% |
| CCC(C)(C)NC(=O)CN(Cc1cccc(O)c1)C1CCC(O)CC1 (configuration not stated) | -2.22% |
| CNC(=O)CN(C)c1nc(-c2ccc(C(N)=O)cc2)nc2c1CCNC2 | 3.62% |

| SMILES | cytotoxicity at 10 µM |
| --- | --- |
| CCc1ccc(CNCC2CCN(CCO)CC2)cc1 | -6.73% |
| CC(=O)N1CCN(Cc2ccc(C(F)(F)F)cc2F)CC(O)C1 (configuration not stated) | -5.34% |
| Cc1cnn(C2CN(CC(=O)N(C)Cc3cccs3)C2)c1 | -16.1% |
| Cc1ccc2c(c1)CCC2NCc1c(C)nn(C)c1N1CCOCC1 (configuration not stated) | -8.03% |
| Cc1cnn(CCNCc2nnc(-c3ccccc3)o2)c1 | -10.4% |
| Cc1ccc(CNCC(C)Oc2ccccn2)cc1 (configuration not stated) | 5.4% |
| Cc1cccc2c1nc1n2[C@@H](CNC(=O)CCC(=O)O)COC1 | -4.83% |
| Cc1[nH]nc2ncc(C(=O)N3CCN(CC(C)C)CC3)cc12 | -3.88% |
| Cc1cn(CC(=O)NC2CCN(C(C)C)CC2)c2ccccc12 | 0.0531% |
| CCn1c(C)nnc1Sc1nn2cc(C)nc2s1 | -1.99% |
| CCc1[nH]nc(NC(=O)c2ccc(Cl)cn2)c1C | -9.69% |
| COc1ccc(NS(=O)(=O)c2cnc(NC(C)=O)s2)cc1 | 10.9% |
| CC(O)c1cccc(N2CCC3(CCC(=O)N(C4CCCC4)C3)CC2)n1 (configuration not stated) | -3.56% |
| Cc1cc(C)n(-c2ccc(N3CCC(O)CC3)nc2)n1 | -5.08% |
| Cc1nc(C)n(CC2CCCN2CCC(=O)N2CCCCC2)n1 (configuration not stated) | -2.67% |
| Cc1ccnc(N2CCCC(c3noc(C(C)C)n3)C2)n1 (configuration not stated) | 21.9% |
| Cc1ccnc(NC(=O)c2ccc(-n3ncc(C#N)c3N)cc2)c1 | 1.22% |
| Fc1ccc(-c2nccnc2C2CCCNC2)cc1 (configuration not stated) | -23.8% |
| CCc1noc(C)c1C(=O)N1CCCC1Cn1cc(C)cn1 (configuration not stated) | -6.46% |
| CCCc1nn(C2CCCN(C(C)C)C2=O)c(=O)o1 (configuration not stated) | -6.11% |
| CCCC(O)CN1CCC(=O)N(CCOC)Cc2cc3c(cc21)OCO3 (configuration not stated) | 6.91% |
| c1ccc(CN2CC[C@H]3CO[C@H](CNc4ncccn4)[C@H]3C2)cc1 | -5.87% |
| Cc1cc(NC(=O)c2ccc(F)cc2Cl)n(C)n1 | -77.5% |

| SMILES | cytotoxicity at 10 µM |
| --- | --- |
| Cc1ccc(C(=O)NS(=O)(=O)Cc2ccccc2)cc1S(C)(=O)=O | 3.09% |
| CC(=O)NCCCSC1CCCN(c2ccccc2F)C1=O (configuration not stated) | -0.906% |
| CCOC(=O)COc1ccc(C(C)=O)c(O)c1 | -19.3% |
| Cc1ccc(C(=O)N2CCCCC2c2[nH]ncc2S(C)(=O)=O)cn1 (configuration not stated) | -6.72% |
| COCc1nc(CNc2cccc(-c3nc(C)c(C)o3)c2)cs1 | 5.11% |
| CS(=O)(=O)N1CCC(c2cnc(-c3cn[nH]c3)cn2)CC1 | 3.64% |
| CC(NC(=O)CSCC(N)=O)c1ccc(Oc2ccccc2)cc1 (configuration not stated) | 2.98% |
| CN(C)Cc1nnn2c1CN(Cc1cccnc1)CCC2 | 5.69% |
| CC(=O)N1CCC2(C=C(C(=O)NC3CC3)c3ccccc32)CC1 | 4.59% |
| COCc1ccc(CNC(=O)C2=NN(c3ccccc3)C(=O)CN2)cc1 | 26.7% |
| COc1ccc(C(=O)NCCN2CCC(c3cccs3)CC2)cc1OC | -0.493% |
| Cc1cc(NCC(=O)N(C)C(C)c2cccs2)c(C(N)=O)cc1F (configuration not stated) | -0.99% |
| CCc1nc(CN(C)CC2CCN(CC(C)O)CC2)no1 (configuration not stated) | -10.3% |
| Cn1cccc1C(=O)NCc1cn2c(n1)CN(C(=O)c1ccsc1)CC2 | -112% |
| O=C(Cc1ccccc1)N1CCC2(CC1)COCCN2CC1CC1 | -78.5% |
| CCNC(=O)C(C)NC(=O)c1cnc(-c2ccc(C)cc2C)s1 (configuration not stated) | -18.7% |
| CCNC(=O)c1sccc1N(C)S(=O)(=O)c1ccc(Cl)cc1 | 10.8% |
| O=C(c1ccccc1)N1C[C@H]2CC[C@@H](C1)N(Cc1cc(F)ccc1Cl)C2 | -4.39% |
| Cc1ccc([C@H]2CN(C(C)C)C[C@@H]2NS(=O)(=O)N2CCOCC2)o1 | -1.01% |
| c1ccc(-c2cccc(N3CCC(NCCc4cscn4)CC3)c2)cc1 | 3.58% |
